This is an account of results in ChEMBL document CHEMBL4602668, “Oxygenated Cyclohexene Derivatives and Other Constituents from the Roots of Monanthotaxis trichocarpa” (J Nat Prod, 2020).

Each structure is given as a SMILES string. In brackets after ≈: the same amount, converted by molar mass. Activity calls are given as the source filed them. No cut-off for these calls is given here.

As usually defined, the EC50 is the concentration needed to bring the measured effect to its halfway point. A higher EC50 goes with lower potency in that assay. One may read the MIC as the least concentration at which growth counts as inhibited. A lower MIC goes with greater potency.

For the first assay, the system named is Escherichia coli. Kind of assay: Antibacterial activity against Escherichia coli at 5 mM incubated for 18 hrs by AlamarBlue assay. It is filed as functional, organism-based.
Conditions: not given
Background: The colour change of resazurin is a common sign of viable cells or microbes.
Regarding `COc1c(Cc2ccccc2O)c(O)c(Cc2ccccc2O)c(O)c1C(=O)CCc1ccccc1`, the result was inactive.
As to `CO[C@H]1C=C[C@@H](OC(=O)c2ccccc2)[C@@H](OC)[C@]1(O)COC(=O)c1ccccc1`, the outcome was inactive.
Same read-out and setting: for `CO[C@H]1[C@H](OC(=O)c2ccccc2)C=C[C@H](Cl)[C@]1(O)COC(=O)c1ccccc1` the value was “inactive”; for `COc1cc(O)cc(O)c1C(=O)CCc1ccccc1`, “inactive”; for `COc1cc(O)c(Cc2ccccc2O)c(O)c1C(=O)CCc1ccccc1` [UVARETIN], “inactive”.
Same read-out and setting: in the case of `CC(=O)O[C@@H]1C=C[C@@H](OC(=O)c2ccccc2)[C@H](O)[C@]1(O)COC(=O)c1ccccc1` it was “inactive”; in that of `CC[C@H](CC[C@@H](C)[C@H]1CC[C@H]2[C@@H]3CC=C4C[C@@H](O)CC[C@]4(C)[C@H]3CC[C@]12C)C(C)C`, “inactive”; in that of `CO[C@@H]1[C@H](OC(=O)c2ccccc2)C=C[C@@H](O)[C@@]1(O)COC(=O)c1ccccc1`, “inactive”.
For `COc1ccc(C(=O)C(C)c2ccc(O)cc2)c(O)c1` (centres undefined), the result was inactive.
Turning to `CC[C@H](/C=C/[C@@H](C)[C@H]1CC[C@H]2[C@@H]3CC=C4C[C@@H](O)CC[C@]4(C)[C@H]3CC[C@]12C)C(C)C`, the result was inactive.
For `COc1ccccc1COC(=O)c1ccccc1`, the result was inactive.
With `O=C(OCc1ccccc1)c1ccccc1`, the outcome was inactive.

For a further assay, the system named is MCF7. Kind of assay: Cytotoxicity against human MCF7 cells after 24 hrs by PrestoBlue cell viability reagent based assay. It counts as functional. The conditions noted are these: MCF7, 24 h. In short, it runs like this:
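MCF-7 cells were kept in exponential growth in DMEM with 10% fetal calf serum, reseeded in 96-well plates, and settled 24 h. Compounds were added from DMSO stock (final solvent 0.3% v/v) in 2-fold dilutions for 24 h. Viability was read as resorufin fluorescence (ex 544/em 590 nm) and expressed as % of solvent-only control. EC50 came from three independent replicate experiments.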
On to `COc1cc(O)c(Cc2ccccc2O)c(O)c1C(=O)CCc1ccccc1` [UVARETIN], for which a half-maximal effect (EC50) was put at 10.2 µM.

The subject of another assay is Bacillus subtilis. The assay can be described thus: Antibacterial activity against Bacillus subtilis incubated for 18 hrs by AlamarBlue assay. It is filed as functional.
Conditions: not given
In the case of `COc1cc(O)c(Cc2ccccc2O)c(O)c1C(=O)CCc1ccccc1` [UVARETIN], inhibition of growth (MIC) required 18 µM (≈ 6.81 µg/mL).
